From ChEMBL document CHEMBL4251648, “Synthesis and bioevaluation and doking study of 1H-pyrrolo[2,3-b]pyridine derivatives bearing aromatic hydrazone moiety as c-Met inhibitors” (Eur J Med Chem, 2018)
Calls of active or inactive are those of the source. No cut-off for these calls is given here.

Columns and labels:
A549 [1] = test: Induction of apoptosis in human A549 cells assessed as change in cell morphology at 0.8 uM after 12 hrs by acridine orange staining-based fluorescence microscopic method; type: functional
Method in brief: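 A549 cells in MEM with 10% FBS, about 2×10⁴ per well, pre-incubated 24 h at 37°C in 5% CO₂. Given drug-free medium or 0.80 µM compound for 12 h. Stained with acridine orange in PBS at 10 µg/mL final for 10 min in the dark, washed three times with PBS, and nuclear morphology viewed by fluorescence microscopy.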

MCF7 = test: Antiproliferative activity against human MCF7 cells after 72 hrs by MTT assay; type: functional, cell-based
Method in brief: (§1)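 Cells grown in MEM with 10% FBS. About 4×10³ cells per well, pre-incubated 24 h at 37°C in 5% CO₂. Compound added at final concentrations, then 72 h. MTT added at 5 µg/mL final for 4 h at 37°C. Tested three times; IC50 taken as the average of […] determinations.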

A549 [2] = test: Cell cycle arrest in human A549 cells assessed as accumulation at sub-G1 phase at 4 uM after 12 hrs by propidium iodide staining-based flow cytometry (reference value: 0.06%); type: functional
A549 [3] = test: Cell cycle arrest in human A549 cells assessed as accumulation at S phase at 4 uM after 12 hrs by propidium iodide staining-based flow cytometry (reference value: 48.44%); type: functional
A549 [4] = test: Cell cycle arrest in human A549 cells assessed as accumulation at G2/M phase at 4 uM after 12 hrs by propidium iodide staining-based flow cytometry (reference value: 23.62%); type: functional
[5] = target: T1, Receptor-type tyrosine-protein kinase FLT3 (Homo sapiens, UniProt P36888); test: Inhibition of FLT3 (unknown origin)
T1 sequence (P36888 whole entry): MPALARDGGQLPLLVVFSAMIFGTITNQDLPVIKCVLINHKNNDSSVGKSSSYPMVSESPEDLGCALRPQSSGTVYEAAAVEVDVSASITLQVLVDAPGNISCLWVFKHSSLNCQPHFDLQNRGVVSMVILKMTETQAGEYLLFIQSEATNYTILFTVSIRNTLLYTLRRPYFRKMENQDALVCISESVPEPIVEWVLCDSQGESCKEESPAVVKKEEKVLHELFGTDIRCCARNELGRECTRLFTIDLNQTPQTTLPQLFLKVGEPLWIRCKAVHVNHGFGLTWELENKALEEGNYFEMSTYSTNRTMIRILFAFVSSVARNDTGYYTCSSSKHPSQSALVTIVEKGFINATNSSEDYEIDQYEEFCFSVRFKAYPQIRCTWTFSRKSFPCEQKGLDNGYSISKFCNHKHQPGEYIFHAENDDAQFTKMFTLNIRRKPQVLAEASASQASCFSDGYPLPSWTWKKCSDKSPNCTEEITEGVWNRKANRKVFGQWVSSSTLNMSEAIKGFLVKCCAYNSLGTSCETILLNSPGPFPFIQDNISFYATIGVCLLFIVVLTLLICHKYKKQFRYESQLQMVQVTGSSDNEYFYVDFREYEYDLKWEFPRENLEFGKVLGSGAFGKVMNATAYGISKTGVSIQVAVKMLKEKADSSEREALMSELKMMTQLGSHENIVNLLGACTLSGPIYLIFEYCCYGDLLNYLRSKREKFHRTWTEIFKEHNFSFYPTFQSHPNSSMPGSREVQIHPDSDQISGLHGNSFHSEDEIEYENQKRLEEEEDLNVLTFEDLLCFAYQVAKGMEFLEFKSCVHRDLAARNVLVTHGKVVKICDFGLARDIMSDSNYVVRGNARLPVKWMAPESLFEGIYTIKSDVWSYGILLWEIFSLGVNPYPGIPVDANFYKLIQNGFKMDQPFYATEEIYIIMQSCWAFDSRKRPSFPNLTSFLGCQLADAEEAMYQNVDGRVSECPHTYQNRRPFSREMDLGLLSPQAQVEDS

HepG2 = test: Antiproliferative activity against human HepG2 cells after 72 hrs by MTT assay; type: functional, cell-based
Method in brief: as §1, with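 “37°C. Formazan dissolved in DMSO and read at 492 nm against 630 nm reference.” for “37°C.”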

A549 [6] = test: Cell cycle arrest in human A549 cells assessed as accumulation at G1 phase at 4 uM after 12 hrs by propidium iodide staining-based flow cytometry (reference value: 27.08%); type: functional
A549 [7] = test: Antiproliferative activity against human A549 cells after 72 hrs by MTT assay; type: functional, cell-based; method in brief: as §1
PC-3 = test: Antiproliferative activity against human PC3 cells after 72 hrs by MTT assay; type: functional, cell-based; method in brief: as §1
[8] = target: Vascular endothelial growth factor receptor 2 (Homo sapiens, UniProt P35968); test: Inhibition of VEGFR2 (unknown origin)
[9] = target: Hepatocyte growth factor receptor (Homo sapiens, UniProt P08581); test: Inhibition of c-Met (unknown origin) using FAM-labeled peptide substrate after 10 mins by mobility shift assay
[10] = target: Epidermal growth factor receptor (Homo sapiens, UniProt P00533); test: Inhibition of EGFR (unknown origin)
A549 [11] = test: Antiproliferative activity against human A549 cells at 0.08 to 8 ug/ml by MTT assay; type: functional, cell-based; conditions: TDE = time-dependent effect

Chain of Epidermal growth factor receptor (P00533 whole entry): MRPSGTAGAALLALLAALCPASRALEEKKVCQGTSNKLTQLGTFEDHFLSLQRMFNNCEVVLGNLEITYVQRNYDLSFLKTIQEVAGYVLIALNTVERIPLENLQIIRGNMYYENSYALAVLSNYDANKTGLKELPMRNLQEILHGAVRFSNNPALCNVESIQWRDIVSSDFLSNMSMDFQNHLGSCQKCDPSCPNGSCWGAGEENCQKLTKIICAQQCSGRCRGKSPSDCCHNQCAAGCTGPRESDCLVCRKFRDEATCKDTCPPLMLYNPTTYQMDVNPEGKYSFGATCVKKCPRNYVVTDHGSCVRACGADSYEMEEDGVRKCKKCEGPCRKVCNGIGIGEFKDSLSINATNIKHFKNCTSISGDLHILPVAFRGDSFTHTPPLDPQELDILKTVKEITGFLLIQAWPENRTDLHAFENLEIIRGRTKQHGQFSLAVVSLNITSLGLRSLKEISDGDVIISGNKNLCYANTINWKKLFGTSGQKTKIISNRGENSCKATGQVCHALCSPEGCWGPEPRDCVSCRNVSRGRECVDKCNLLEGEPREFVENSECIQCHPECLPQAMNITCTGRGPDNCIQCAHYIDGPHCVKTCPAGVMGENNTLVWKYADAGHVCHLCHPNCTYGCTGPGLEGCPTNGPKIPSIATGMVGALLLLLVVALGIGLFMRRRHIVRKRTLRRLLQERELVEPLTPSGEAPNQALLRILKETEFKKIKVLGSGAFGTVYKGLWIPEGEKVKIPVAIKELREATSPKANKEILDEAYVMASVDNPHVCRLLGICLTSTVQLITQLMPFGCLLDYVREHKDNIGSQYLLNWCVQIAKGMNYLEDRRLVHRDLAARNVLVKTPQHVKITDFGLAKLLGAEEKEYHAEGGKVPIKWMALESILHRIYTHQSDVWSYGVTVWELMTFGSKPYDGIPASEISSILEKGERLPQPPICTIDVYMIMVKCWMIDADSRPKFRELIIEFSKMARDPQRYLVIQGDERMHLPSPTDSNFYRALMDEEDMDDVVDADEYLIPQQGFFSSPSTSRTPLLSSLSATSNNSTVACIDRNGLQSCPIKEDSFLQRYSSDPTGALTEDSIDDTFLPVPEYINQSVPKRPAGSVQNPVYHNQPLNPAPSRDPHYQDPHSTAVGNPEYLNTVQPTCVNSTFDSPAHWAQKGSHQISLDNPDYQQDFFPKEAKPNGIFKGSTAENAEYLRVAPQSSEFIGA
Chain of Vascular endothelial growth factor receptor 2 (P35968 whole entry): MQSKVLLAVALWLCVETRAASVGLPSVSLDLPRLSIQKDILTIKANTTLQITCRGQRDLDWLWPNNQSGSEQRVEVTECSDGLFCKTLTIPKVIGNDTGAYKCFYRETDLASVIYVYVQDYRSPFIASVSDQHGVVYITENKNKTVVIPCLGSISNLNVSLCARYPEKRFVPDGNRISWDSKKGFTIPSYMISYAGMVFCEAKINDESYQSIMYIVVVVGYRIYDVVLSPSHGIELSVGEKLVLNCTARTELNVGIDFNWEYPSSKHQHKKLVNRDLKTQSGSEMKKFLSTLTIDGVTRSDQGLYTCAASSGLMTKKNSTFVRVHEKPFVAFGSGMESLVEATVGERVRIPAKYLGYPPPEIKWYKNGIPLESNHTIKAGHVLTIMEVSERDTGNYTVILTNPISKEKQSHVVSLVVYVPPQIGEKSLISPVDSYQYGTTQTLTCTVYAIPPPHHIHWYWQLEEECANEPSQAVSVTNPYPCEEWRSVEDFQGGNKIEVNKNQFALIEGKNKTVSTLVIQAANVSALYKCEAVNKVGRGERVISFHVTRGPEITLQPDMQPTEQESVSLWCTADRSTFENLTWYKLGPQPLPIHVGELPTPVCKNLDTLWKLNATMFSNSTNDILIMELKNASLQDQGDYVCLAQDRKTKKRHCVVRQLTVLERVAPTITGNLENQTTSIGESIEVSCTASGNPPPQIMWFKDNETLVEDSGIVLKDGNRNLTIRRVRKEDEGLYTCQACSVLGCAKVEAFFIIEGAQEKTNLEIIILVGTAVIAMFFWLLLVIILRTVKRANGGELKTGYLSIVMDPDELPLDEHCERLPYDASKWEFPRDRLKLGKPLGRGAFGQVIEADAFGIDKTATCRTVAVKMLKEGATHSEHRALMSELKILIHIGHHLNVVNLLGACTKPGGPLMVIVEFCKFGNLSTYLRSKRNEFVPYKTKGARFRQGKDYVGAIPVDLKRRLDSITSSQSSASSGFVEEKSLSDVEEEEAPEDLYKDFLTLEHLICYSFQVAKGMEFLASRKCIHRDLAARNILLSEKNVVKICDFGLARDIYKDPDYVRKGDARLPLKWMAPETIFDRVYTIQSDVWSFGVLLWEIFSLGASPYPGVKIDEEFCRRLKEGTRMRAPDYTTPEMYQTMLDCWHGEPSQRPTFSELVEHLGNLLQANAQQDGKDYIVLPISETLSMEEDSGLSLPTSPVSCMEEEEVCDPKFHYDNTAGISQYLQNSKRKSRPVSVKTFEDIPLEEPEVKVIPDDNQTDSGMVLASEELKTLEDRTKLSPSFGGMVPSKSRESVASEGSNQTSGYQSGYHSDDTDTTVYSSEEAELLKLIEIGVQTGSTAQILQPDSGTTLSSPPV
Chain of Hepatocyte growth factor receptor (P08581 whole entry): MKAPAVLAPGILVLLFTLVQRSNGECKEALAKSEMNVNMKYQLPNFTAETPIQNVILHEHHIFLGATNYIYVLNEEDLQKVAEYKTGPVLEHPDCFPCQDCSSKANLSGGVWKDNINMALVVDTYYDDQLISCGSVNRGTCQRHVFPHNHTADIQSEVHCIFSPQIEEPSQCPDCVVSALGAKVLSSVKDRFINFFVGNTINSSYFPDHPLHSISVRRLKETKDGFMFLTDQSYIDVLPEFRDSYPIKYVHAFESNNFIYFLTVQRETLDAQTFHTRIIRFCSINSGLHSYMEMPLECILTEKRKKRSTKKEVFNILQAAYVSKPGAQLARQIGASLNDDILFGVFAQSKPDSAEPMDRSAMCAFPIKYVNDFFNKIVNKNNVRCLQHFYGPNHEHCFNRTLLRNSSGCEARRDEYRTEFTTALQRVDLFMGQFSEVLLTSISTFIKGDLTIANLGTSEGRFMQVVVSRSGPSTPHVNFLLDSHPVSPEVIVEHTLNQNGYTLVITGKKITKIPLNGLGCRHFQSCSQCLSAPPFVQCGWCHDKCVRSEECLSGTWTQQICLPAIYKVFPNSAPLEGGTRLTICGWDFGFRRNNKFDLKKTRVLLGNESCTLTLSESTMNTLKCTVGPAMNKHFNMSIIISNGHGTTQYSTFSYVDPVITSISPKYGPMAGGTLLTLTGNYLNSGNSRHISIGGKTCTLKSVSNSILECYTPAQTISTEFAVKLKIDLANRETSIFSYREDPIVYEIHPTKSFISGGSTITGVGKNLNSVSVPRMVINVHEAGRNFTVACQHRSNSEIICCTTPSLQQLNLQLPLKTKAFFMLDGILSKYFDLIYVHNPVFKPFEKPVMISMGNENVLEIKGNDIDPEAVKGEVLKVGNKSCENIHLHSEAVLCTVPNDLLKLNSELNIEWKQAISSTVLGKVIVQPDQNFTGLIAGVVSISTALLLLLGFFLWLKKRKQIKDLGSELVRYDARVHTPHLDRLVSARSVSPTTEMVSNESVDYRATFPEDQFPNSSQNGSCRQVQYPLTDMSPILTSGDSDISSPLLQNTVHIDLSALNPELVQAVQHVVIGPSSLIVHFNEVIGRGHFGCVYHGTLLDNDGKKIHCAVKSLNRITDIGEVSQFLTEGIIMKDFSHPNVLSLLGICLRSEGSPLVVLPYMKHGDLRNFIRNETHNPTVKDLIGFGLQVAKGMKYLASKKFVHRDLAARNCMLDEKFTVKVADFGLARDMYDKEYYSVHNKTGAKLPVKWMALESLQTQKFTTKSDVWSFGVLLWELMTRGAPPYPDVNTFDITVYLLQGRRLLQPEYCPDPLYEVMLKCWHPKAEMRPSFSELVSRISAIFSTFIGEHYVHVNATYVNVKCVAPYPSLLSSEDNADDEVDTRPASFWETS

- IC50 (MCF7; Homo sapiens, MCF7, 72 h, read-out: IC50): 930 nM
- IC50 [5]: 2600 nM
- IC50 (HepG2; Homo sapiens, HepG2, 72 h, read-out: IC50): 1000 nM
- IC50 (A549 [7]; Homo sapiens, A549, 72 h, read-out: IC50): 820 nM
- IC50 (PC-3; Homo sapiens, PC-3, 72 h, read-out: IC50): 920 nM
- IC50 [8]: 8900 nM
- IC50 [9]: 506 nM
- IC50 [10]: > 100000 nM
Compound: O=C(N/N=C/c1ccc(Br)cc1)Nc1ccc(Oc2ccnc3[nH]ccc23)c(F)c1
- Activity (A549 [1]): Active
- Activity (MCF7): Dose-dependent effect
- Activity (A549 [2]): 0.01%
- Activity (A549 [3]): 7.08%
- Activity (A549 [4]): 79.86%
- Activity (HepG2): Dose-dependent effect
- Activity (A549 [6]): 10.67%
- Activity (A549 [7]): Dose-dependent effect
- Activity (PC-3): Dose-dependent effect
- Activity (A549 [11]): Tde
